Measured values taken from ChEMBL document CHEMBL4270554, “Discovery of the cancer cell selective dual acting anti-cancer agent (Z)-2-(1H-indol-3-yl)-3-(isoquinolin-5-yl)acrylonitrile (A131)” (Eur J Med Chem, 2018).
Activity calls are given as the source filed them. The calls are words filed in the database; no cut-off is given here.

Columns and labels:
hTERT-BJ [1] = experiment: Inhibition of mitotic progression in human hTERT-BJ cells transformed with hTert, small t, shRNAs against p53 and pRb and H-RasV12-ER assessed as increase in phosphorylated histone H3 (Ser10) level at 5 uM after 24 hrs by immunoblot analysis relative to control; assay type: functional
Procedure, shortened: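 Fully transformed BJ fibroblasts (hTert, small t, shRNAs to p53 and pRb, H-RasV12-ER) treated 24 h at 5 μM. Immunoblot protocol as for HeLa. pH3 (Ser10) band intensity expressed as fold of DMSO control; under 2-fold counted as insignificant.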

hTERT-BJ [2] = experiment: Induction of autophagy in human hTERT-BJ cells transformed with hTert, small t, shRNAs against p53 and pRb and H-RasV12-ER assessed as increase in LC3-2 to LC3-1 ratio at 5 uM after 24 hrs by immunoblot analysis relative to control; assay type: functional
Procedure, shortened: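 Fully transformed BJ fibroblasts (hTert, small t, shRNAs to p53 and pRb, H-RasV12-ER) grown at 37 °C, 5% CO2 in 10% FBS medium; treated 24 h at 5 μM. Triton lysis, 14% SDS-PAGE, LC3 immunoblot; LC3-II/LC3-I band ratio relative to DMSO-treated control, under 2-fold induction deemed insignificant.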

HCT-15 = experiment: Antitumor activity against human HCT15 cells xenografted in BALB/c athymic nu/nu mouse assessed as tumor growth inhibition at 60 mg/kg, iv bid administered every 4 days; assay type: functional, organism-based
Procedure, shortened: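 Female BALB/c nu/nu mice bearing subcutaneous HCT15 xenografts (groups of 6). Paclitaxel 60 mg/kg given via tail vein twice every 4 days in ethanol:Tween 80:5% glucose (5:15:80). Tumor volumes tracked; mean ± SEM, two-way ANOVA vs vehicle.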

[3] = Intrinsic clearance in pooled male rat liver microsomes assessed per mg protein at 3 uM preincubated for 5 mins followed by NADPH addition measured after 45 mins by LC-MS/MS method; assay type: ADME, microsome; conditions: read-out: CLH
Procedure, shortened: (§1)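 Pooled female or male rat liver microsomes (0.3 mg protein/mL) with substrate at final 3 μM in 0.1 M phosphate pH 7.4. Pre-incubated 5 min at 37 °C, then started with NADPH (final 1 mM). Sampled at 0–45 min in triplicate, quenched with cold acetonitrile plus internal standard. Parent measured by LC-MS/MS. Midazolam as positive control; no-NADPH negative control.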

[4] = Half life in pooled female rat liver microsomes at 3 uM preincubated for 5 mins followed by NADPH addition measured after 45 mins by LC-MS/MS method; assay type: ADME, microsome
Procedure, shortened: (§2)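 Pooled female or male rat liver microsomes (0.3 mg protein/mL) with 3 μM substrate in 0.1 M phosphate buffer pH 7.4, pre-incubated 5 min at 37 °C, started with 1 mM NADPH. Samples at 0-45 min quenched in cold acetonitrile with internal standard, analysed by LC-MS/MS. Triplicates; midazolam positive control, no-NADPH negative control.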

[5] = Half life in pooled male rat liver microsomes at 3 uM preincubated for 5 mins followed by NADPH addition measured after 45 mins by LC-MS/MS method; assay type: ADME, microsome; procedure, shortened: as §2
[6] = Intrinsic clearance in pooled female rat liver microsomes assessed per mg protein at 3 uM preincubated for 5 mins followed by NADPH addition measured after 45 mins by LC-MS/MS method; assay type: ADME, microsome; conditions: read-out: CLH; procedure, shortened: as §1
BJ [7] = experiment: Cell cycle arrest in human BJ cells assessed as accumulation at sub-G1 phase at 5 uM after 48 hrs; assay type: cell-based
Procedure, shortened: (§3)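 Isogenic normal and fully transformed BJ fibroblasts (hTert, small t, shRNAs to p53 and pRb, H-RasV12-ER) exposed to 5 μM for 48 h. Percentage of cells in sub-G1 phase determined as a cell death measure.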

hTERT-BJ [8] = experiment: Cell cycle arrest in human hTERT-BJ cells transformed with hTert, small t, shRNAs against p53 and pRb and H-RasV12-ER assessed as accumulation at sub-G1 phase at 5 uM after 48 hrs; assay type: functional, cell-based; procedure, shortened: as §3
HeLa [9] = experiment: Inhibition of mitotic progression in human HeLa cells assessed as upregulation of phosphorylated histone H3 (Ser10) level after 6 hrs by immunoblot analysis; assay type: functional, cell-based
Procedure, shortened: (§4)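 HeLa cells treated 6 h with 0.625–10 μM test agent or chloroquine (1.25–100 μM), or DMSO. Lysis in 1% Triton buffer (pH 8.0) with protease and phosphatase inhibitors, 14% SDS-PAGE, immunoblot for LC3, pH3 (Ser10) and β-actin. Band intensity ratios (LC3-II/LC3-I; pH3) expressed relative to DMSO control.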

BJ [10] = experiment: Induction of apoptosis in human BJ cells transformed with hTert, small t, shRNAs against p53 and pRb and H-RasV12-ER assessed as activation of caspase-3/7 up to 5 uM after 48 hrs by caspase-Glo 3/7 luminescent assay; assay type: functional, cell-based
Procedure, shortened: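 Normal and transformed BJ cells treated 48 h across a concentration series. Caspase-3/7 activity by Caspase-Glo 3/7 luminescence, normalized to viable cell number from MTT. Mean ± S.D., n=3; two-tailed unpaired t tests.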

HeLa [11] = experiment: Induction of mitotic arrest in human HeLa cells assessed as formation of misaligned chromosomes at 2.5 uM after 6 hrs by DAPI staining-based immunofluorescence analysis; assay type: functional, cell-based
HeLa [12] = experiment: Induction of mitotic arrest in human HeLa cells expressing GFP-tagged tubulin assessed as appearance of large vacuole like structures that filled out cytoplasmic area at 2.5 uM after 20 hrs by microscopic method; assay type: functional, cell-based
Procedure, shortened: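 HeLa cells stably expressing GFP-tubulin exposed to compound or DMSO for 20 h. Cytoplasmic vacuole-like structures and mitotic arrest examined by high-resolution microscopy.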

HeLa [13] = experiment: Induction of mitotic arrest in human HeLa cells assessed as formation of disorganized spindles at 15 to 25 uM after 6 hrs by DAPI staining-based immunofluorescence analysis; assay type: functional, cell-based
HeLa [14] = experiment: Induction of mitotic arrest in human HeLa cells assessed as formation of disorganized spindles at 2.5 uM after 6 hrs by DAPI staining-based immunofluorescence analysis; assay type: functional, cell-based
HeLa [15] = experiment: Induction of autophagy in human HeLa cells assessed as increase in LC3-2 levels after 6 hrs by immunoblot analysis; assay type: functional, cell-based; procedure, shortened: as §4
HeLa [16] = experiment: Inhibition of colony formation in human HeLa cells after 7 days by plate colony counting method; assay type: functional, cell-based
HeLa [17] = experiment: Induction of mitotic arrest in human HeLa cells assessed as formation of misaligned chromosomes at 15 to 25 uM after 6 hrs by DAPI staining-based immunofluorescence analysis; assay type: functional, cell-based
HeLa [18] = experiment: Induction of autophagy in human HeLa cells assessed as increase in LC3 puncta at 2.5 uM after 6 hrs by DAPI staining-based immunofluorescence microscopy; assay type: functional, cell-based
Procedure, shortened: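 HeLa cells exposed to compound or DMSO for 6 h, then immunostained for LC3 with DAPI nuclear counterstain. Puncta formation scored by fluorescence imaging as a read-out of LC3-II.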

| SMILES | fold change (FC) (hTERT-BJ [1]) | fold change (FC) (hTERT-BJ [2]) | further results |
| --- | --- | --- | --- |
| O=C(Nc1cccc2cnccc12)c1c[nH]c2ccccc12 | 1.4 | 0.4 |  |
| NC(=O)/C(=C\c1cccc2cnccc12)c1c[nH]c2ccccc12 | 1.3 | 0.6 |  |
| CC(=O)O[C@H]1C(=O)[C@@]2(C)[C@H]([C@H](OC(=O)c3ccccc3)[C@]3(O)C[C@H](OC(=O)[C@H](O)[C@@H](NC(=O)c4ccccc4)c4ccccc4)C(C)=C1C3(C)C)[C@]1(OC(C)=O)CO[C@@H]1C[C@@H]2O |  |  | TGI (HCT-15): inactive |
| N#C/C(=C\c1cccc2cnccc12)c1c[nH]c2ccc(OCCC3OCCO3)cc12 | 1 | 0.7 |  |
| N#C/C(=C\c1cccc2cnccc12)c1c[nH]c2cc(Br)ccc12 | 1.6 | 0.7 |  |
| N#C/C(=C\c1cccc2cnccc12)c1c[nH]c2ccc(F)cc12 | 0.9 | 0.5 |  |
| N#CC(Cc1cccc2cnccc12)c1c[nH]c2ccccc12 (stereo not drawn) | 1.2 | 0.3 |  |
| N#C/C(=C\c1cccc2cnccc12)c1c[nH]c2ccc(Br)cc12 | 2.1 | 4 | microsomal CLint at 3 µM [3]: 118 µL/min/mg; half-life at 3 µM [4]: 43.8 min; half-life at 3 µM [5]: 19.6 min; microsomal CLint at 3 µM [6]: 53 µL/min/mg |
| N#C/C(=C\c1cncc2ccccc12)c1c[nH]c2ccccc12 | 1.3 | 0.7 | Activity (BJ [7]): Non-Toxic; Activity (hTERT-BJ [8]): inactive |
| N#C/C(=C\c1cncc2cnccc12)c1c[nH]c2ccccc12 | 1.4 | 1 |  |
| N#C/C(=C\c1cccc2cnccc12)c1c[nH]c2ccc([N+](=O)[O-])cc12 | 0.9 | 0.6 |  |
| N#C/C(=C\c1cccc2ccncc12)c1c[nH]c2ccccc12 | 1.5 | 0.7 |  |
| N#C/C(=C\c1cccc2ncccc12)c1c[nH]c2ccccc12 | 10.5 | 0.7 | Activity (BJ [7]): Toxic; Activity (hTERT-BJ [8]): Active |
| N#C/C(=C/c1cccc2cnccc12)c1nc2ccccc2[nH]1 | 1.1 | 1.2 | Activity (BJ [7]): Non-Toxic; Activity (hTERT-BJ [8]): inactive |
| N#C/C(=C\c1cccc2cnccc12)c1c[nH]c2ncccc12 | 1.8 | 1.4 |  |
| N#C/C(=C\c1cccc2cnccc12)c1c[nH]c2ccc(Cl)cc12 | 1.4 | 2 |  |
| COc1ccc2c(/C(C#N)=C/c3cccc4cnccc34)c[nH]c2c1 | 4.3 | 2.6 |  |
| CC(=O)Nc1ccc2[nH]cc(/C(C#N)=C/c3cccc4cnccc34)c2c1 | 1.2 | 0.5 |  |

| SMILES | fold change (FC) (hTERT-BJ [1]) | fold change (FC) (hTERT-BJ [2]) | further results |
| --- | --- | --- | --- |
| C(=C\c1c[nH]c2ccccc12)/c1cccc2cnccc12 | 1.3 | 5.4 | Activity (BJ [7]): Non-Toxic; Activity (hTERT-BJ [8]): inactive |
| N#C/C(=C\c1cccc2cccnc12)c1c[nH]c2ccccc12 | 1.3 | 0.6 |  |
| N#C/C(=C\c1cccc2cnccc12)c1c[nH]c2cccc(Br)c12 | 1.1 | 0.5 |  |
| COc1cccc2c(/C(C#N)=C/c3cccc4cnccc34)c[nH]c12 | 3.9 | 2.7 |  |
| N#C/C(=C\c1cccc2cnccc12)c1c[nH]c2ccccc12 |  |  | inhibition (HeLa [9]): Dose-dependent effect; Activity (BJ [10]): Active; Activity (hTERT-BJ [8]): Active; Activity (HeLa [11]): Active; Activity (HeLa [12]): Active; Activity (HeLa [13]): Active; Activity (HeLa [14]): Active; Activity (HeLa [15]): Dose-dependent effect; Activity (HeLa [16]): Dose-dependent effect; Activity (HeLa [17]): Active; Activity (HeLa [18]): Active |
| N#C/C(=C\c1cccc2cnccc12)c1c[nH]c2c(Br)cccc12 | 1.4 | 2.2 |  |
| N#C/C(=C\c1cccc2cnccc12)c1c[nH]c2ccc(OCCCN3CCCC3)cc12 | 0.9 | 6 | Activity (BJ [7]): Non-Toxic; Activity (hTERT-BJ [8]): inactive |
| N#C/C(=C\c1cccc2cnccc12)c1n[nH]c2ccccc12 | 1.4 | 2 |  |
| N#C/C(=C\c1cccc2cnccc12)c1c[nH]c2ccc(CN3CCCC3)cc12 | 1 | 3.3 |  |
| COCCOc1ccc2[nH]cc(/C(C#N)=C/c3cccc4cnccc34)c2c1 | 1.6 | 3.2 | Activity (BJ [7]): Non-Toxic; Activity (hTERT-BJ [8]): inactive |
| N#C/C(=C\c1ccnc2ccccc12)c1c[nH]c2ccccc12 | 1.4 | 0.4 |  |
| COc1ccc2[nH]cc(/C(C#N)=C/c3cccc4cnccc34)c2c1 | 3 | 3.2 | microsomal CLint at 3 µM [3]: 106 µL/min/mg; half-life at 3 µM [4]: 33.4 min; half-life at 3 µM [5]: 21.8 min; microsomal CLint at 3 µM [6]: 66 µL/min/mg |
| Cc1[nH]c2ccccc2c1/C(C#N)=C/c1cccc2cnccc12 | 1.1 | 0.7 |  |
| N#C/C(=C\c1cccc2cnccc12)c1c[nH]c2c(CN3CCCC3)cccc12 | 0.8 | 3.7 |  |
| N#C/C(=C\c1cccnc1)c1c[nH]c2ccccc12 | 1.2 | 1.1 |  |
| Cn1cc(/C(C#N)=C/c2cccc3cnccc23)c2ccccc21 | 1.1 | 1.6 |  |
| N#C/C(=C\c1cccc2cnccc12)c1c[nH]c2cc(CN3CCCC3)ccc12 | 1.1 | 5.7 |  |
